Ends that are not written are not given here.
Tested on: T7 Express LysY/I^q E. coli
Assay: Induction test: growth
Assay type: cell-based, Escherichia coli
Settings: 0.50 mM IPTG, LB with kan, 37 °C, OD600 over nine hours
Outline: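 T7 Express LysY/Iq E. coli transformed with 80 ng pETh vector carrying oncocin or a negative control, each separately. After SOC recovery, cells were pelleted and resuspended in LB with 50 µg mL-1 kanamycin. This suspension seeded LB-kanamycin (1:100) containing 0 to 0.50 mM IPTG. Cultures were shaken at 250 rpm at 37 °C for nine hours, with OD600 read every 50 minutes.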

Question: For “VDKPPYLPRPRPPRRIYNR-NH2 (C-terminus assumed) [oncocin]”, which “growth of oncocin-expressing E. coli upon induction (in words)” value is on record?
Answer: nearly complete growth inhibition

Reference: PMC9009525 (ACS synthetic biology, 2021)
